Measurements taken from publication PMC10733988 (ACS Omega, 2023).

Assays:
Recombinant human MAO-A = molecular target: T1, Recombinant human MAO-A (Homo sapiens, UniProt P21397); assay: MAO-A inhibition enzyme assay; format: biochemical; conditions: for remaining activity at 10 µM: read-out: residual activities at 10 μM (%) MAO-A
T1 sequence (P21397 1-527): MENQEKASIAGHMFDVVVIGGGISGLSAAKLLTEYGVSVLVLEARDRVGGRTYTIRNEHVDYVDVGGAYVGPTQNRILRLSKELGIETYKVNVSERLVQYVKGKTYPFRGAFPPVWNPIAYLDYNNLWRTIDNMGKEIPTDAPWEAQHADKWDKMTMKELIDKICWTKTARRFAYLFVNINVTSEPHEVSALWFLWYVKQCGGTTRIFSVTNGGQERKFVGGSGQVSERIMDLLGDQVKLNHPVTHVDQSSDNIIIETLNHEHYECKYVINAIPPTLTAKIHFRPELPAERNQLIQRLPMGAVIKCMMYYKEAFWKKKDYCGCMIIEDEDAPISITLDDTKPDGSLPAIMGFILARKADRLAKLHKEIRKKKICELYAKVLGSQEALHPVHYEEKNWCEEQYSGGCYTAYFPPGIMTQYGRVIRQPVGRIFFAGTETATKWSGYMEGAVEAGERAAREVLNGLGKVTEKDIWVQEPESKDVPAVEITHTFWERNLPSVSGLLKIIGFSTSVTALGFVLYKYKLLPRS

Recombinant human MAO-B [1] = molecular target: T2, Recombinant human MAO-B (Homo sapiens, UniProt P27338); assay: MAO-B inhibition enzyme assay; format: biochemical; conditions: for SI (selectivity index): IC50 for MAO-A / IC50 for MAO-B; for remaining activity at 10 µM: read-out: residual activities at 10 μM (%) MAO-B
T2 sequence (P27338 1-520): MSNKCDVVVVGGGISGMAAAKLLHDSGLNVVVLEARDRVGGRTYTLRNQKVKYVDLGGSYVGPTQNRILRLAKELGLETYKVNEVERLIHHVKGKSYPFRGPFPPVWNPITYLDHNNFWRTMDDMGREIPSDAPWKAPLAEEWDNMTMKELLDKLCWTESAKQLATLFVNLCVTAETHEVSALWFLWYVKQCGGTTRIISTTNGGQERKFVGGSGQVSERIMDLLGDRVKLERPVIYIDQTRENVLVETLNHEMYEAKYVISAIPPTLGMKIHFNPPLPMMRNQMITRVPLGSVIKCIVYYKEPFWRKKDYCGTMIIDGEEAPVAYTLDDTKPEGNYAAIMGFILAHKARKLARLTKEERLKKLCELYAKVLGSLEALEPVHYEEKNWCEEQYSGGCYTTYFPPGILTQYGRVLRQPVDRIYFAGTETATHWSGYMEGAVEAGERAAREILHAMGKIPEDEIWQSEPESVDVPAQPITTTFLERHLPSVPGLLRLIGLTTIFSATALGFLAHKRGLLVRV

BBB permeability assay = format: in vitro ADME; conditions: for Papp / prediction (BBB permeation): PAMPA; for prediction (BBB permeation): class from Pe
Method in brief: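 Passive BBB permeation is estimated with a non-cell PAMPA: a filter membrane (0.45 µm pore, 125 µm thick) soaked in n-dodecane sits between donor and acceptor wells. Test compound stocks (10 mM in DMSO, kept at 0 °C) are diluted in buffer to final 1, 0.1 and 0.01 mM, with DMSO below 1% (v/v). Pe is calculated from donor and receptor absorbance, filter area (0.45 cm²), compartment volumes and time.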

Recombinant human MAO-B [2] = molecular target: T2, Recombinant human MAO-B; assay: MAO-B enzyme kinetics; format: biochemical; conditions: for type of MAO-B inhibition: Lineweaver-Burk plot
Method in brief: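 Recombinant human MAO-B in 50 mM sodium phosphate (pH 7.2), 25 °C, 30 min. Benzylamine was the substrate, tested at five concentrations, and product formation was followed continuously as absorbance change at 250 nm. Reactions were started by adding substrate to the enzyme mixture, with three inhibitor conditions per test compound. Inhibition type came from Lineweaver–Burk plots and Ki from secondary plots.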

Recombinant human MAO-B [3] = molecular target: T2, Recombinant human MAO-B; assay: Reversibility of MAO-B inhibition by dialysis; format: biochemical; conditions: dialysis method

SMILES	IC50 (Recombinant human MAO-A)	remaining activity at 10 µM (Recombinant human MAO-A)	IC50 (Recombinant human MAO-B [1])	SI (selectivity index) (Recombinant human MAO-B [1])	remaining activity at 10 µM (Recombinant human MAO-B [1])	Papp (BBB permeability assay)	prediction (BBB permeation) (BBB permeability assay)	Ki (Recombinant human MAO-B [2])	type of MAO-B inhibition (Recombinant human MAO-B [2])	reversibility of MAO-B inhibition (Recombinant human MAO-B [3])	Pe (cm/s) (BBB permeability assay; PAMPA effective permeability)
O=C(NN=Cc1ccccc1)c1ccc(Cl)cc1 [ACH7]	> 40 µM	127 ± 3.48%	12.8 ± 0.026 µM	> 3.13	43.5 ± 4.56%	–	–	–	–	–	–
O=C(NN=Cc1ccc(Br)cc1)c1ccccc1 [ACH2]	> 40 µM	131 ± 2.9%	1.65 ± 0.21 µM	–	30.2 ± 0.95%	–	–	–	–	–	–
O=C(NN=Cc1ccc(F)cc1)c1ccc(F)cc1 [ACH14]	19.6 ± 1.41 µM	63.8 ± 1.76%	0.15 ± 0.02 µM	130.47	-14.4%	4.98 ×10⁻⁶ cm/s	CNS+ (Pe > 4.00 × 10^–6 cm/s: CNS+ (high permeation))	0.1 ± 0.038 µM	competitive MAO-B inhibitors	reversible inhibitors of MAO-B	–
C#CCN(C)[C@H](C)Cc1ccccc1 [selegiline, reference compound]	–	–	–	–	–	–	CNS+ (Pe > 4.00 × 10^–6 cm/s: CNS+ (high permeation))	–	–	–	5.69 ± 0.04 cm/s
O=C(NN=Cc1ccc(Cl)cc1)c1ccc(Br)cc1 [ACH8]	20.2 ± 0.57 µM	59.6 ± 3.12%	0.2 ± 0.09 µM	101.10	18.3 ± 3.45%	–	–	–	–	–	–
O=C(NN=Cc1ccccc1)c1ccc(Br)cc1 [ACH11]	> 40 µM	102 ± 4.64%	5.2 ± 0.056 µM	> 7.69	39 ± 5.61%	–	–	–	–	–	–
O=C(NN=Cc1ccc(Br)cc1)c1ccc(Cl)cc1 [ACH5]	> 40 µM	70.6 ± 4.16%	1.54 ± 0.04 µM	> 25.97	35.8 ± 1.88%	–	–	–	–	–	–
O=C(NN=Cc1ccc(Br)cc1)c1ccc(F)cc1 [ACH13]	11.6 ± 0.07 µM	38.5 ± 5.44%	0.18 ± 0.01 µM	64.44	-50.9%	–	–	–	–	–	–
O=C(NN=Cc1ccc(Cl)cc1)c1ccccc1 [ACH1]	> 40 µM	96 ± 8.49%	0.36 ± 0.04 µM	–	10.7 ± 2.52%	–	–	–	–	–	–
O=C(NN=Cc1ccc(F)cc1)c1ccccc1 [ACH3]	> 40 µM	109 ± 7.07%	0.22 ± 0.02 µM	–	7.08 ± 1.25%	–	–	–	–	–	–
O=C(NN=Cc1ccc(F)cc1)c1ccc(Cl)cc1 [ACH6]	> 40 µM	117 ± 1.86%	8 ± 0.037 µM	> 5.00	46.4 ± 1.68%	–	–	–	–	–	–
O=C(NN=Cc1ccc(Cl)cc1)c1ccc(F)cc1 [ACH12]	4.85 ± 0.83 µM	37.6 ± 2.24%	5.6 ± 0.1 µM	0.87	33.8%	–	–	–	–	–	–
O=C(NN=Cc1ccc(Br)cc1)c1ccc(Br)cc1 [ACH9]	> 40 µM	101 ± 1.86%	> 40 µM	–	98.2%	–	–	–	–	–	–
O=C(NN=Cc1ccc(F)cc1)c1ccc(Br)cc1 [ACH10]	23.4 ± 0.56 µM	61.8 ± 6.24%	0.14 ± 0.011 µM	167.29	11.7 ± 1.42%	5.12 ×10⁻⁶ cm/s	CNS+ (Pe > 4.00 × 10^–6 cm/s: CNS+ (high permeation))	0.097 ± 0.0021 µM	competitive MAO-B inhibitors	reversible inhibitors of MAO-B	–
O=C(NN=Cc1ccc(Cl)cc1)c1ccc(Cl)cc1 [ACH4]	> 40 µM	92.1 ± 1.86%	0.37 ± 0.006 µM	> 108.11	20.2 ± 1.68%	–	–	–	–	–	–
